High-throughput results as filed in PubChem.
Hits are enriched below; roughly 2.3% of the tested compounds scored in any of these assays.
TRPC4 block – blocks the mouse TRPC4 cation channel | HEK293 TRPC4beta/mu-opioid, DAMGO-evoked Fluo4 calcium flux; hits give low values | B-score at 10 µM | 300,000 compounds, 0.39% hits;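 active = B-score over 3 SD under the library average, no early fluorescence shift, positive overall ratio signal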
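Assay system: Stable TRPC4beta/mu-opioid receptor HEK293 cells | Reagent: DAMGO in two steps, submaximal then maximal | Compound dosing: Single concentration per test compound | Signal: Fluo4 Ca2+ flux fluorescence | Evaluation: Per-well B score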
TRPC4 act – TRPC4 (mouse) channel activation. B-score at 10 µM. 310,000 compounds, 0.49% hits. HEK293 TRPC4beta/mu-opioid, Fluo4 calcium fluorescence; hits give high values. AID 2237;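 active = B-score above 5 SD of library B-scores, and initial fluorescence ratio not above library mean plus 5 SD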;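 note: positive B-score marks a calcium rise read as TRPC4 activation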
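Technique: kinetic Fluo4 calcium fluorescence; Test system: TRPC4beta and mu-opioid receptor HEK293 stable cells; Measure: B-scored integrated calcium fluorescence ratio; Benchmarks: low control buffer alone, high control maximal DAMGO; Schedule: 45 min room-temperature Fluo4 loading, 110 s read.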
TRPC4 potent – allosteric potentiators of mouse TRPC4 channel | Q9QUQ5 | HEK293 TRPC4beta/mu-opioid, DAMGO EC20, Fluo-4 Ca2+ flux; hits give high values | 310,000 compounds, 0.42% hits | B-score at 10 µM;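 active = B-score of calcium response area above 5 SD of library B-scores, with initial fluorescence ratio within 5 SD of library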;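 note: B-score of integrated fluorescence ratio over time as area under calcium response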
TRPC6 inhibitor – inhibitors of mouse TRPC6 channel | Q61143 | HEK293-TRPC6, membrane potential dye, ACh-evoked depolarization; hits give low values | B-score at 10 µM | 310,000 compounds, 1.1% hits | AID 2553;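 active = B-score under library mean minus 3 SD, initial fluorescence not abnormally high, positive integrated signal ratio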;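 note: B-score derived from integrated fluorescence ratio over the kinetic read; more negative B-score means stronger inhibition of depolarization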
Target sequence (Q61143 whole entry, looked up): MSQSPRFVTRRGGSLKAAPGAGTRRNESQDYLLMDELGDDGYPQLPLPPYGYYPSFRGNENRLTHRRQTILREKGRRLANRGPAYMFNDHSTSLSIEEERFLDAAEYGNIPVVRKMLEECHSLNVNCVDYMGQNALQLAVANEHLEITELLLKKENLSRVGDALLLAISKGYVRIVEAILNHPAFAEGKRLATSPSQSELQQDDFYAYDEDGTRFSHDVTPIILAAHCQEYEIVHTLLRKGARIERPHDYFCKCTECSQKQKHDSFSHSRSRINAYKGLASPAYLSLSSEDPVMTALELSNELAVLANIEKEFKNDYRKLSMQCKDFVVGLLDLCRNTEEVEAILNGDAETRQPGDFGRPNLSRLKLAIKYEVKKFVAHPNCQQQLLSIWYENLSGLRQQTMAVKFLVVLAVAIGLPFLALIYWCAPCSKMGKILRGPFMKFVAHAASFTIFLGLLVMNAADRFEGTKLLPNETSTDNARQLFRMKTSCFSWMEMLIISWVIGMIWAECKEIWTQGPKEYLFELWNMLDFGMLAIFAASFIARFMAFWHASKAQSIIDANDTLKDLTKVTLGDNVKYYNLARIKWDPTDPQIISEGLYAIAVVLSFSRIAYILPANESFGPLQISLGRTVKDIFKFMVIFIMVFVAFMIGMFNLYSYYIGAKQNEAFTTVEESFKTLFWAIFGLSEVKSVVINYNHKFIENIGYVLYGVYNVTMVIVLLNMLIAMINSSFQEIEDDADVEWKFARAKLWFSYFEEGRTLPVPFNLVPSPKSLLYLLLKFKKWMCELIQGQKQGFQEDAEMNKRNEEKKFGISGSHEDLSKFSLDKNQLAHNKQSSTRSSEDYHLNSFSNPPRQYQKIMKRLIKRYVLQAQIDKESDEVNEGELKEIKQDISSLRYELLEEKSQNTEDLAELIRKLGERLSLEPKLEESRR
TRPC6 activator – mouse TRPC6 channel activation; AID 2550; Q61143; HEK293-TRPC6 membrane potential dye fluorescence; hits give high values; B-score at 10 µM; 310,000 compounds, 0.13% hits;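 active = B-score of the integrated fluorescence ratio above library mean plus 3 SD, and starting fluorescence ratio within library mean plus 5 SD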;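 note: higher score means more depolarization so channel activation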
* = called active by the depositor; i = inactive.

SMILES	TRPC4 block	TRPC4 act	TRPC4 potent	TRPC6 inhibitor	TRPC6 activator
CCn1c(=O)n(CC)c2cc(N3CCCC3)c(NC(=O)c3cccc(Cl)c3)cc21	i	i	i	i	i
NC(=O)c1nsc(C(=O)N(Cc2ccco2)C(C(=O)NCc2ccc(F)cc2)c2ccc(O)cc2)c1N (stereo unspecified)	-6*	i	i	i	i
NC(=O)C1CCN(C(=O)CCC(=O)c2ccc(Br)cc2)CC1	i	i	i	i	i
O=C(NCc1ccccc1)C1=C[C@H](c2ccc3c(c2)OCO3)C[C@H](OCc2ccc(CO)cc2)O1	-6*	211*	i	i	i
N#Cc1ccc(N2CCCNCC2)nc1	i	44*	i	i	i
CCCOc1ccc(C(=O)NC(=S)NNC(=O)c2c(-c3ccccc3)noc2C)cc1	i	194*	i	i	i
CCc1cc(=O)oc2cc(C)cc(OCC(=O)NCCCn3ccnc3)c12	i	i	i	i	i
Cc1ccc(C)c2[nH]c(=O)c(C(c3nnnn3C3CCCC3)N3CCOCC3)cc12 (stereo unspecified)	i	i	23*	i	i
CN1C(=O)C2(Nc3ccccc3-c3nc4ccccc4n32)c2ccccc21 (stereo unspecified)	-6*	i	i	i	i
COc1ccccc1Nc1nc(N)nc(CN2CCC(C)CC2)n1	i	i	i	i	i
CCCOc1ccc(CSC(=N)N)cc1C(=O)OC	i	185*	i	i	i
CC1Oc2ccccc2C=C1/C=N/Nc1ccc(C(=O)O)cc1 (stereo unspecified)	-5*	i	i	i	i
CCN(CC)CCCNC(=O)c1cc2nc(-c3ccccc3)cc(C(F)(F)F)n2n1	i	i	11*	i	i
Cc1cccc(-c2nnc(SCc3nc4ccccc4[nH]3)n2Cc2ccco2)c1	-7*	i	i	i	i
COc1ccc(C(CNC(=O)c2cc(C)on2)N(C)C)cc1 (stereo unspecified)	i	84*	i	i	i
CCCC1(c2ccccc2)NC(=O)N(CC(=O)Nc2cc(C)ccc2OC)C1=O (stereo unspecified)	i	i	i	i	i
N#Cc1ccc(NC(=O)Nc2ccc(Cl)cc2)cc1	i	i	i	i	i
O=[N+]([O-])c1ccc(C(O)C[n+]2ccccc2)cc1 (stereo unspecified)	i	i	i	i	i
COc1ccccc1Nc1ccc(NS(=O)(=O)c2ccc(C(C)=O)cc2)cc1	i	i	i	i	i
COc1ccc(NC(=O)CN(C)C(=O)Cn2c(=O)oc3ccccc32)cc1	i	i	i	i	i
COc1cccc(/C=N/NC(=O)Cn2ccnc2C)c1	i	i	i	i	i
COc1ccc(O)c(C(=O)c2cnc3c(c2)c(=O)[nH]c(=O)n3C)c1	-6*	i	i	i	i
c1ccc(-c2nc(NCC3CCCO3)c3ccccc3n2)nc1 (stereo unspecified)	i	i	i	i	i
Nc1ccc(C(=O)N/N=C/c2cn(Cc3ccc(F)cc3)c3ccccc23)cc1	i	i	i	i	i
Cc1ccc(Cn2c(=N)c(C(=O)NC3CCCCC3)cc3c(=O)n4ccccc4nc32)cc1	i	i	20*	i	i
SMILES	TRPC4 block	TRPC4 act	TRPC4 potent	TRPC6 inhibitor	TRPC6 activator
COC(=O)Cn1c2ccc(Cl)cc2c2nc(C)sc21	i	i	i	i	i
COC(=O)c1ccccc1N=Nc1c(N)[nH][nH]c1=O	i	47*	82*	i	i
O=C(COC(=O)CCc1ccccc1)Nc1ncc(Cl)cc1Cl	i	i	i	i	i
CCOC(=O)C1(Cc2ccccc2)CCN(Cc2cnn(CC)c2)CC1	i	124*	i	i	i
CCN1C(=O)CC2(C[N+]3(C)CCC2CC3)C1=O (stereo unspecified)	i	i	i	i	i
O=C(NCCN1CCOCC1)c1cc2sccc2n1Cc1ccc(F)cc1	-7*	i	i	i	i
O=C(Nc1ccccc1-c1ccccc1)C1CCCN(c2ncccn2)C1 (stereo unspecified)	i	i	i	i	i
O=C(NCC(c1cccs1)N1CCOCC1)c1ccc(Cl)c([N+](=O)[O-])c1 (stereo unspecified)	i	90*	i	i	i
COc1ccc(CC(NC(=O)c2ccccc2)C(=O)NCC(=O)O)cc1 (stereo unspecified)	i	i	i	i	i
CCOC(=O)c1oc2ccc(OC)cc2c1NC(=O)CN1CCN(C)CC1	i	88*	i	i	i
CSc1nc(NCCCN(C)C)c2c3c(sc2n1)CN(C)CC3	i	i	i	-7.8*	i
COc1ccccc1/C=C/C(=O)Nc1ccc(S(=O)(=O)Nc2cc(C)on2)cc1	i	i	i	i	i
c1ccc(Cn2nnc3ccccc32)cc1	i	i	i	i	i
O=C(CCNC(=O)c1ccc(Cl)cc1)Nc1ccccc1N1CCCCC1	-5*	i	i	i	i
CN(Cc1ccccc1)Cc1nc2c(c(=O)n(C)c(=O)n2C)n1CCCc1ccccc1	i	i	37*	i	i
O=C(Nc1ccc(Cl)c([N+](=O)[O-])c1)c1ccncc1	i	i	i	i	i
CN(C)C(CNC(=O)c1coc2ccccc2c1=O)c1ccccc1 (stereo unspecified)	i	i	12*	i	i
CCNc1nc(NCC)n2c(SC(C(=O)Nc3cc(C)ccc3OC)c3ccccc3)nnc2n1 (stereo unspecified)	i	i	i	i	i
COC(=O)c1ccc(NC(=S)NC2CCc3ccccc32)cc1 (stereo unspecified)	i	i	i	i	i
CCCCN1C(=O)/C(=C2\SC(N3CCCCC3)=NC2=O)c2ccccc21	i	i	i	i	i
COc1ccc(N2CCN(Cc3nc4ccccc4n3C)CC2)cc1	i	124*	i	i	i
CCOC(=O)c1c(S(=O)(=O)NCC2CCN(Cc3cccc(F)c3)CC2)c(C)n(C)c1C	i	i	i	i	i
CC(C)Cc1nc(N2CCN(C(=O)C(C)C)CC2)c(C#N)c2c1CCC2	i	i	25*	i	i
CSCC[C@H](NC(=O)N1CCn2c1nc1ccccc12)C(=O)NCc1ccc(F)cc1	i	i	20*	i	i
O=[N+]([O-])c1cc(/C=N/O)ccc1N1CCCC1	i	i	i	i	i
